Test [1] concerns the target T1, HCK-T338H (Homo sapiens, UniProt P08631, T333H). As to the kind of experiment: HCK activation loop autophosphorylation. The test is classed as cell-based. In a few lines:
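GM-CSF-dependent TF-1 cells were made cytokine-independent by retroviral FLT3-ITD, then retrovirally transduced with mutant HCK. For kinase activity, cells were exposed to 0, 30, 100 or 300 nM test compound; HCK was immunoprecipitated and blotted for pY416 and total HCK (3 independent experiments, normalized to DMSO). IC50: Cell Titer-Blue viability across a concentration range, triplicate, DMSO-normalized, nonlinear regression.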

The subject of test [2] is AML patient-derived xenografts. The note with it: oral administration; cited from earlier work.
The target in a further test is HCK-T338M (Homo sapiens, UniProt P08631, T333M). The test can be described thus: HCK activation loop autophosphorylation. The test is classed as cell-based. In a few lines:
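Transfected human 293T cells expressing the mutant kinase were treated with the test compound at 0, 100 or 1000 nM, with DMSO as the no-inhibitor control. HCK was immunoprecipitated and immunoblotted for pY416 and total HCK, then detected with infrared-dye secondary antibodies. The pY416/HCK signal ratio was normalized to DMSO; mean ± SE of two independent experiments.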

Test [3] has as its system TF-1/FLT3-ITD cells expressing HCK-T338H. The test can be described thus: Growth inhibition. The test is classed as cell-based, human. In a few lines:
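TF-1 cells made cytokine-independent by retroviral FLT3-ITD transduction, then retrovirally transduced with wild-type or mutant HCK. Each population exposed to a wide range of test compound concentrations; viability read by Cell Titer-Blue. Each point in triplicate, normalized to DMSO (no inhibitor) control, plotted as mean ± SE. IC50 estimated by nonlinear regression fit of concentration-response curves.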

For test [4], the system named is Rat-2 resistant clone 5-1 (HCK-YF mutant library). Format: cell-based. The note with it: resistant clone 5-1, 1 μM A-419259 vs DMSO.
For test [5], the system named is Philadelphia chromosome-positive CML cells. The note with it: at concentrations that did not directly inhibit BCR-ABL; cited from earlier work.
In test [6] the test system is Rat-2 cells expressing HCK-YF. The test can be described thus: Soft-agar colony-forming assay, Rat-2 fibroblasts transformed with HCK-YF. Format: cell-based. The note with it: 1 μM A-419259, soft agar, two weeks. Put shortly: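 Rat-2 fibroblasts infected with 293T-produced retroviruses carrying the HCK-YF codon mutagenesis library, then G-418 selected. Cells plated in soft agar (semi-solid medium) with test compound at 1.0 μM, 5,000 cells per plate, selected two weeks. Picked colonies expanded in 2D without inhibitor, then re-assayed with test compound or DMSO carrier in triplicate. Colonies Wright-Giemsa stained and counted; mean ± SE.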

Test [7] deals with T1, HCK-T338H. As to the kind of experiment: HCK activation loop autophosphorylation. The test is classed as cell-based. The note with it: 293T cells, 100 and 1,000 nM A-419259.
Test [8] concerns the target kinome panel (HCK, other SRC-family members, FLT3 and other Class III receptor tyrosine kinases). The note with it: KINOMEscan; cited from earlier work.

T1 sequence (P08631 22-526 T333H): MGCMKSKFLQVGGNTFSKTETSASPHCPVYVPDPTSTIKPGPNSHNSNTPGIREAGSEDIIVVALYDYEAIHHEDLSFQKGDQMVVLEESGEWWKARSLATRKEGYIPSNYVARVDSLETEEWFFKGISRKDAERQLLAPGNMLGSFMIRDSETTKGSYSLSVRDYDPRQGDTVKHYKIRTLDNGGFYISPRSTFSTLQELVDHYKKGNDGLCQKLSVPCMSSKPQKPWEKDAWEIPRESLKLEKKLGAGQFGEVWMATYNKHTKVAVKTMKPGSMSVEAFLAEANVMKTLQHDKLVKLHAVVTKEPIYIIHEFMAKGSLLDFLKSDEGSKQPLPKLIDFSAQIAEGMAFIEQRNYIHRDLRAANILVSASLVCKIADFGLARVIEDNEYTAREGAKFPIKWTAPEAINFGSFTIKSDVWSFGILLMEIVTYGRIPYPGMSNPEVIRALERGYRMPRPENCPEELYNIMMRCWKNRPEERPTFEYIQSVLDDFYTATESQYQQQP
HCK-T338M, sequence (P08631 22-526 T333M): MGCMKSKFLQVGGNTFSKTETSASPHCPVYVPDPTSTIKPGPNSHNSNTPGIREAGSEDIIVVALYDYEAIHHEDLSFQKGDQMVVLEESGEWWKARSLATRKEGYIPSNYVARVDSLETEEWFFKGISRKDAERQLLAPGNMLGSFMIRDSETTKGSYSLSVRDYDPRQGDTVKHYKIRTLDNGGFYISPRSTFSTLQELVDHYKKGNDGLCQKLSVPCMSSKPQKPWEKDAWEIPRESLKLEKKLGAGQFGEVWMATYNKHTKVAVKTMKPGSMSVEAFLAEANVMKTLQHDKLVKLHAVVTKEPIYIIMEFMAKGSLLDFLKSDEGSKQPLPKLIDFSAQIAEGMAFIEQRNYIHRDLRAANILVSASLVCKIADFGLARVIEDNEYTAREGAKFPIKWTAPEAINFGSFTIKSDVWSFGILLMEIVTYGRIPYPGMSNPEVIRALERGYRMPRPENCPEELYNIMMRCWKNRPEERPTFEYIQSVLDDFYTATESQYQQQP

For the compound `CN1CCN(C2CCC(n3cc(-c4ccc(Oc5ccccc5)cc4)c4c(N)ncnc43)CC2)CC1` (stereo not shown) [A-419259], the “Tyr416 phosphorylation of HCK-T338H in the presence of A-419259” value on HCK-T338H [1] (TF-1/FLT3-ITD cells, concentrations up to 100 nM) is listed as “remained phosphorylated on Tyr416”. For the same compound, the IC50 – broadly, the midpoint of a concentration-inhibition curve – on HCK-T338H [1] (read-out: IC50, kinase inhibition, TF-1/FLT3-ITD cells expressing HCK-T338H) is roughly 100 nM; in test [3] (read-out: IC50, growth suppression, TF-1/FLT3-ITD cells expressing HCK-T338H), roughly 100 nM. Besides, the “activity in mice bearing AML patient-derived xenografts” value in test [2] is listed as “potent activity”. For the same compound, the “resistance of HCK-T338M autophosphorylation to A-419259” value at HCK-T338M (293T cells, 100 nM A-419259) was “complete resistance”; on HCK-T338M (293T cells, 1,000 nM A-419259), “partial resistance”. For the same compound, in test [3] (HCK-T338H expression vs wild-type HCK), the “sensitivity of TF-1/FLT3-ITD cells to growth inhibition” value is listed as “reduced sensitivity”. Moreover, the “shift in the IC50 for growth suppression” value in test [3] (HCK-T338H vs wild-type HCK in TF-1/FLT3-ITD cells) came to 2 fold. The “colony formation in the presence vs absence of A-419259” value in [4] is “equal numbers of colonies in the presence or absence of A-419259”. The “growth arrest and apoptosis of CML cells” value in test [5] is “induced growth arrest and apoptosis”. For the same compound, the “colony formation by control cells expressing HCK-YF” value in test [6] is given as “completely blocked colony formation”. The “activation loop phosphorylation (pY416) of HCK-T338H” value on HCK-T338H [7] is listed as “no change in activation loop phosphorylation”. Besides, the kinase specificity profile entry in [8] was “remarkably narrow specificity profile”.

These data come from paper PMC8136437 (ACS chemical biology, 2020).
